Common to all, as to type: cell-based
The subject of one assay is malignant melanoma A375. Nature of the assay: MTT cytotoxicity assay, A375. The conditions noted are these: Homo sapiens, A-375, 72 h, read-out: IC50 A375. Summed up: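 A375 cells were kept in RPMI 1640 with 10% FBS, 2 mM L-glutamine, 25 mM HEPES and penicillin-streptomycin at 37 °C and 5% CO2. Cells were seeded at 3000 per well and allowed to adhere for 20 h. They were treated for 72 h, and survival was read by MTT. IC50 is the mean ± SD of three independent experiments.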

Assay [1] relates to cervical adenocarcinoma HeLa. The assay can be described thus: MTT cytotoxicity assay, HeLa. The conditions noted are these: Homo sapiens, 72 h, read-out: IC50 HeLa. On the technique in general: Tetrazolium assays rely on reduction of a dye to a coloured formazan, in cell work by metabolically active cells.
Assay [2] relates to chronic myelogenous leukemia K562 cells. The assay can be described thus: MTT cytotoxicity assay, K562. The conditions noted are these: Homo sapiens, K562, 72 h, read-out: IC50 K562.
The subject of the next assay is lung fibroblasts MRC-5. Nature of the assay: MTT cytotoxicity assay, normal MRC-5. The conditions noted are these: Homo sapiens, MRC5, 72 h, read-out: IC50 MRC-5.
Assay [3] has as its system colon adenocarcinoma LS174. The assay can be described thus: MTT cytotoxicity assay, LS174. Particulars: Homo sapiens, LS174, 72 h, read-out: IC50 LS174.
For the next assay, the system named is lung carcinoma A549. The assay can be described thus: MTT cytotoxicity assay, A549. Particulars: Homo sapiens, A549, 72 h, read-out: IC50 A549.

A value given as a limit tells only on which side of the number the result lay.

A word on the IC50: it is the concentration that gives 50% inhibition.

Turning to `COC(=O)C1=C(C)N(C)C(=S)NC1c1ccccc1` (centres unmarked) [4a, Methyl 1,2,3,4-tetrahydro-1,6-dimethyl-2-thioxo-4-phenylpyrimidine-5-carboxylate], the IC50 was determined as 123 ± 7.17 µM in the assay with malignant melanoma A375; 128 ± 15.4 µM in assay [1]; 163 ± 4.62 µM in assay [2]; 92.97 ± 0.59 µM with lung fibroblasts MRC-5; 170.5 ± 1.28 µM in assay [3].

Consider `COC(=O)C1=C(C)N(C)C(=S)NC1c1ccc(Cl)cc1` (centres unmarked) [4b, Methyl 4-(4′-chlorophenyl)-1,2,3,4-tetrahydro-1,6-dimethyl-2-thioxopyrimidine-5-carboxylate], for which the IC50 in the assay with malignant melanoma A375 was 102 ± 6.26 µM; in assay [1], 81.8 ± 9.57 µM; in assay [2], 95.9 ± 1.85 µM; in the assay on lung carcinoma A549, 123 ± 6.05 µM; in the assay with lung fibroblasts MRC-5, 28.2 ± 0.32 µM; in assay [3], 153 ± 9.08 µM.

With `COC(=O)C1=C(C)N(C)C(=S)NC1c1ccc([N+](=O)[O-])cc1` (centres unmarked) [4c, Methyl 4-(4′-nitrophenyl)-1,2,3,4-tetrahydro-1,6-dimethyl-2-thioxopyrimidine-5-carboxylate], the IC50 with malignant melanoma A375 stood at 158 ± 7.84 µM; in assay [1], 122 ± 12.8 µM; in assay [2], 193 ± 3.75 µM; in the assay with lung fibroblasts MRC-5, 88.9 ± 6.31 µM; in assay [3], 185 ± 5.5 µM.

In the case of `COC(=O)C1=C(C)N(C)C(=S)NC1c1ccc(C(=O)O)cc1` (centres unmarked) [4d, 4-(5-(methoxycarbonyl)-1,2,3,4-tetrahydro-1,6-dimethyl-2-thioxopyrimidin-4-yl)benzoic acid], the IC50 was 199.6 ± 0.59 µM with malignant melanoma A375; 139 ± 7.64 µM in assay [1]; 195 ± 7.62 µM in assay [2]; 169 ± 8.98 µM in the assay on lung fibroblasts MRC-5; more than 200 µM in assay [3].

Take `COC(=O)C1=C(C)N(C)C(=S)NC1c1ccc(O)c(OC)c1` (centres unmarked) [4e, Methyl 1,2,3,4-tetrahydro-4-(4′-hydroxy-3′-methoxyphenyl)-1,6-dimethyl-2-thioxopyrimidine-5-carboxylate]: the IC50 stood at 176 ± 2.9 µM in the assay with malignant melanoma A375; 157 ± 6.52 µM in assay [1]; 197 ± 0.54 µM in assay [2]; 114 ± 2.36 µM with lung fibroblasts MRC-5; 196 ± 2.87 µM in assay [3].

The record behind these values is PMC9220501 (Chemico-Biological Interactions, 2022).
